Series [1] addresses T1, Human immunodeficiency virus type 1 reverse transcriptase (Human immunodeficiency virus 1, UniProt Q72547). The series is described as follows: Inhibition of HIV1 wild-type reverse transcriptase by scintillation counting assay.
The target in series [2] is Cytochrome P450 3A4 (Homo sapiens, UniProt P08684). Put plainly: Inhibition of recombinant CYP3A4. The format is ADME. In short, it runs like this: (§1)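 Fluorogenic assay using 7-benzyloxy-4-(trifluoromethyl)-coumarin as substrate; IC50 reported in micromolar.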
For series [3], the target named is Human immunodeficiency virus type 1 reverse transcriptase (Human immunodeficiency virus 1, UniProt Q72547, K103N). The series is described as follows: Inhibition of HIV1 reverse transcriptase K103N mutant by scintillation counting assay.
The target in series [4] is Human immunodeficiency virus type 1 reverse transcriptase (Human immunodeficiency virus 1, UniProt Q72547, Y181C). The series is described as follows: Inhibition of HIV1 reverse transcriptase Y181C mutant by scintillation counting assay.
In series [5] the target is T1, Human immunodeficiency virus type 1 reverse transcriptase. Put plainly: Binding affinity to HIV1 wild-type reverse transcriptase by surface plasmon resonance spectroscopy. (In SPR one partner is held on a chip, and binding of the other changes the refractive index at the surface.)
Series [6] concerns Human immunodeficiency virus 1. The series is described as follows: Antiviral activity against HIV1 in human MT4 cells assessed as reduction of viral-induced cytopathic effect in presence of human serum. The format is functional, organism-based. The conditions noted are these: Human immunodeficiency virus 1, MT4. The method, boiled down:
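HIV-1-infected MT4 cells incubated with compound in presence of 40% human serum; reduction of viral cytopathic effect measured; EC50 derived.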
(Cytopathic effects are the visible damage that an infection or toxin causes in cultured cells.)

The test system of series [7] is Human immunodeficiency virus 1. The series is described as follows: Antiviral activity against HIV1 with reverse transcriptase G190A mutation in human MT4 cells assessed as reduction of virus-induced cytopathic effect. The format is functional, organism-based. The conditions noted are these: Human immunodeficiency virus 1, MT4. The method, boiled down: (§2)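 MT4 cells infected with HIV-1 and incubated with compound in the presence of 10% fetal bovine serum. Read-out is the reduction of virus-induced cytopathic effect. EC50 derived; each value is the mean of at least two independent assays.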

Series [8] deals with Human immunodeficiency virus 1. The series is described as follows: Antiviral activity against HIV1 with reverse transcriptase K103N/L100I mutation in human MT4 cells assessed as reduction of virus-induced cytopathic effect. The format is functional, organism-based. The conditions noted are these: Human immunodeficiency virus 1, MT4. In short, it runs like this: as §2
Series [9] relates to Human immunodeficiency virus 1. Put plainly: Antiviral activity against HIV1 with reverse transcriptase K103N/Y181C mutation in human MT4 cells assessed as reduction of virus-induced cytopathic effect. The format is functional, organism-based. The conditions noted are these: Human immunodeficiency virus 1, MT4. In short, it runs like this:
as §2

The target in series [10] is T2, Cytochrome P450 1A2 (Homo sapiens, UniProt P05177).
T2 sequence (P05177 whole entry): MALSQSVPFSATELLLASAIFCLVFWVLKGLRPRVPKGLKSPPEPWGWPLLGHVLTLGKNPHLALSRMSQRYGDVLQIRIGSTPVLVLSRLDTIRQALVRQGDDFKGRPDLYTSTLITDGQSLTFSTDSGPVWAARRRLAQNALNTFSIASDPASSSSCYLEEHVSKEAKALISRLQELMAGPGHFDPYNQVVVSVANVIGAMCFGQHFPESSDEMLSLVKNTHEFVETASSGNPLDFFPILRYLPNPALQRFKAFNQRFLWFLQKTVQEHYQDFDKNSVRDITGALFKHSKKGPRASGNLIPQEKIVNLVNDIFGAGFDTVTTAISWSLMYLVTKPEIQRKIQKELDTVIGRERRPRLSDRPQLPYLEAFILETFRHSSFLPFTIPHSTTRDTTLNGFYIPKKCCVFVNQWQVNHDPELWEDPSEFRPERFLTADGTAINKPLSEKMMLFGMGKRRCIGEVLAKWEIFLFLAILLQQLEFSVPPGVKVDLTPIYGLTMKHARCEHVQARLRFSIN
The series is described as follows: Inhibition of CYP1A2. The format is ADME. In short, it runs like this: as §1

Series [11] deals with Cytochrome P450 2D6 (Homo sapiens, UniProt P10635). Put plainly: Inhibition of CYP2D6. The format is ADME. In short, it runs like this: as §1
The target in series [12] is Cytochrome P450 2C9 (Homo sapiens, UniProt P11712). Put plainly: Inhibition of CYP2C9. The format is ADME. In short, it runs like this:
as §1

Series [13] concerns the target Cytochrome P450 2C19 (Homo sapiens, UniProt P33261). Put plainly: Inhibition of CYP2C19. The format is ADME. In short, it runs like this: as §1
The nature of series [14]: Cmax in rat at 5 mg/kg, po. The format is ADME, organism-based. Details: dose 5 mg/kg, route oral. The conditions noted are these: in vivo. The method, boiled down: (§3)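 Rats dosed orally at 5 mg/kg; plasma Cmax and AUC determined.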
Series [15] relates to Rattus norvegicus. The series is described as follows: AUC in rat at 5 mg/kg, po. The format is ADME, organism-based, Plasma. Details: dose 5 mg/kg, route oral. The conditions noted are these: in vivo. In short, it runs like this: as §3
A short description of series [16]: Half life in rat at 2.5 mg/kg, iv. The conditions noted are these: in vivo. The format is ADME, organism-based. On the set-up: dose 2.5 mg/kg, route intravenous. In short, it runs like this:
(§4)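 Rats given 2.5 mg/kg intravenously; half-life determined; apparent oral bioavailability calculated relative to oral dosing.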

A short description of series [17]: Bioavailability in rat at 2.5 mg/kg, iv. The format is ADME, organism-based. The conditions noted are these: in vivo. In short, it runs like this: as §4
The nature of series [18]: Cmax in dog at 5 mg/kg, po. The format is ADME, organism-based, Canis lupus familiaris. Details: dose 5 mg/kg, route oral. The conditions noted are these: in vivo.
The subject of series [19] is Canis familiaris. Put plainly: AUC in dog at 5 mg/kg, po. The format is ADME, organism-based, Canis lupus familiaris, Plasma. On the set-up: dose 5 mg/kg, route oral. The conditions noted are these: in vivo.
Series [20] can be described thus: Half life in dog at 2.5 mg/kg, iv. On the set-up: dose 2.5 mg/kg, route intravenous. The conditions noted are these: in vivo. The format is ADME, organism-based, Canis lupus familiaris.
A short description of series [21]: Bioavailability in dog at 2.5 mg/kg, iv. The format is ADME, organism-based, Canis lupus familiaris. The conditions noted are these: in vivo.
Series [22] deals with Human immunodeficiency virus 1. Put plainly: Antiviral activity against HIV1 in human MT4 cells assessed as reduction of viral-induced cytopathic effect. The format is functional, organism-based. The conditions noted are these: Human immunodeficiency virus 1, MT4.
The test system of series [23] is Human immunodeficiency virus 1. Put plainly: Antiviral activity against HIV1 with reverse transcriptase K103N mutation in human MT4 cells assessed as reduction of virus-induced cytopathic effect. The conditions noted are these: Human immunodeficiency virus 1, MT4. The format is functional, organism-based. The method, boiled down: as §2
The test system of series [24] is Human immunodeficiency virus 1. The series is described as follows: Antiviral activity against HIV1 with reverse transcriptase Y181C mutation in human MT4 cells assessed as reduction of virus-induced cytopathic effect. The format is functional, organism-based. The conditions noted are these: Human immunodeficiency virus 1, MT4. In short, it runs like this: as §2

Chain of Cytochrome P450 3A4 (P08684 whole entry): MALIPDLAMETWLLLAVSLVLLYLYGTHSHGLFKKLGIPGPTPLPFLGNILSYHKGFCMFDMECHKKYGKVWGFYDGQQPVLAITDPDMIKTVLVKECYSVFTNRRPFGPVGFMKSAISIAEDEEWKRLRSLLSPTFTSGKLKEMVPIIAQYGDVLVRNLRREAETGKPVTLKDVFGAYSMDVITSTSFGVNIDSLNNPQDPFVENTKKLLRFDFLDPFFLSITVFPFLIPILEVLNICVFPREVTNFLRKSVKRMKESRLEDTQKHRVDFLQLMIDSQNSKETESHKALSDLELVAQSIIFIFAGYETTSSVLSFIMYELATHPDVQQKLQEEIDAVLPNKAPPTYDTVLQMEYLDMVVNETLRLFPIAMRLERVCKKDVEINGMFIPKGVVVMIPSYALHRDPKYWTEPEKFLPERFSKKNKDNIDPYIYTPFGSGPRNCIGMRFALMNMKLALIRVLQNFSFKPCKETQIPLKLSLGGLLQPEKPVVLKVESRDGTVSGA
Chain of Cytochrome P450 2C19 (P33261 whole entry): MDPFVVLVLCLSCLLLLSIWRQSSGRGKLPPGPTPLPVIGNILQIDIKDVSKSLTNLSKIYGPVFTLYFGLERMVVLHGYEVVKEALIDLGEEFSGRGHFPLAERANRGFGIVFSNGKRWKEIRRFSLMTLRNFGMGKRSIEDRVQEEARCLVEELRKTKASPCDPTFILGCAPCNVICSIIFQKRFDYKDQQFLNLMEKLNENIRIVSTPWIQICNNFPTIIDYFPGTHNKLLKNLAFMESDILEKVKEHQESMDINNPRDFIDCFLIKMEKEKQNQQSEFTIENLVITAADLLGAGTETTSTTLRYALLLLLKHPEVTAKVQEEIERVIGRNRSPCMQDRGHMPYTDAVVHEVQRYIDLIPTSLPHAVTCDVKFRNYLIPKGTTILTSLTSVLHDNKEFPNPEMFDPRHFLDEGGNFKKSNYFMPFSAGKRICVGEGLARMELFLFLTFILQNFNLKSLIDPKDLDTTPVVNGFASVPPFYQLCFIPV
Chain of Cytochrome P450 2D6 (P10635 whole entry): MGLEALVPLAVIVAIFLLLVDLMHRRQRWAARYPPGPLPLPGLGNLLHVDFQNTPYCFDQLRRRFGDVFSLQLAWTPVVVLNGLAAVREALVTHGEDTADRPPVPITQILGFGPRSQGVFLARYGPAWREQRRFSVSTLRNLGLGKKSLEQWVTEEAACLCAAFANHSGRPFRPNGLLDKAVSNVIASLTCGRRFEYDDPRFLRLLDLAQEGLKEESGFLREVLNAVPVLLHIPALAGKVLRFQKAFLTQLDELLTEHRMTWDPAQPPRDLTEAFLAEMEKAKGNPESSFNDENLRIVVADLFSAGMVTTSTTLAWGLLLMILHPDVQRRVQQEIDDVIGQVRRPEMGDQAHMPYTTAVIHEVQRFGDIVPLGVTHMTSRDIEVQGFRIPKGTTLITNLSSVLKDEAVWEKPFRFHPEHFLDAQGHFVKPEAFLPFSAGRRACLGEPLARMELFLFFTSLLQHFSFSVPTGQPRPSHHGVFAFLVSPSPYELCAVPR
Chain of Cytochrome P450 2C9 (P11712 whole entry): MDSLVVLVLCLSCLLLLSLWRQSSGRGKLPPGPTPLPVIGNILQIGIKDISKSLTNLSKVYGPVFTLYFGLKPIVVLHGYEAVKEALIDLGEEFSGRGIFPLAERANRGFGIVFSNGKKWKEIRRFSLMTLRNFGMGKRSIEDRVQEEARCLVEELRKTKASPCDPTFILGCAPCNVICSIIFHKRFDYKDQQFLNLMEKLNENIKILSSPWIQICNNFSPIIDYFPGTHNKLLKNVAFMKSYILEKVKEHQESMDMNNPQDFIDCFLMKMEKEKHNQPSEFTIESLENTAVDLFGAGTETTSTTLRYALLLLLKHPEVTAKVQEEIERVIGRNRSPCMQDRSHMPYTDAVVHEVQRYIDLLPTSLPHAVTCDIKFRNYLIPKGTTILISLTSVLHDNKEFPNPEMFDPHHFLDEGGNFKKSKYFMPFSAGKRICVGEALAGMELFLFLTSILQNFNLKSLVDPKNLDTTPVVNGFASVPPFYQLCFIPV

The IC50 is the concentration that gives 50% inhibition. Regarding `O=C(c1cccc(Cl)c1)c1cc(Cc2ccc(=O)[nH]n2)cc2ccoc12`, the IC50 in series [1] came to 8.2 µM; in series [2] it was 0.6 µM.
With `Cc1cc(Cc2ccc(Cl)c(Oc3ccccc3)c2)n[nH]c1=O`, the results for the IC50 in series [1], in series [3] and in [4] were 0.36 µM, 0.92 µM and 2.13 µM, respectively.
Compound `O=c1ccc(Cc2cccc(Oc3cccc(Cl)c3)c2)n[nH]1` showed an IC50 in [1] of 21 µM.
Regarding `Cc1cc(Cl)cc(Oc2cccc(Cc3ccc(=O)[nH]n3)c2)c1`, in series [1], the IC50 was determined as 14 µM.
Consider `O=c1ccc(Cc2ccc(Cl)c(Oc3cccc(Cl)c3)c2)n[nH]1`, for which the IC50 in [1] turned out to be 0.1 µM.
In the case of `Cc1cc(Cc2ccc(Cl)c(Oc3ccccc3)c2F)n[nH]c1=O`, the results for the IC50 in series [1], in series [3] and in series [4] were 0.02 µM, 0.05 µM and 0.21 µM, respectively.
For orientation: EC50 means the concentration at which the effect is half-maximal. By Kd is commonly meant the constant that tells how readily two partners part at equilibrium. Low readings indicate higher affinity, high ones lower affinity. Broadly, the Cmax is the peak of the concentration-time curve. As usually defined, the half-life is the time needed for the level to fall by half in the phase considered. A high value points to slow loss. What is called bioavailability is the share of a dose that reaches the circulation, judged against a reference dose that is usually intravenous. Higher therefore signals much systemic uptake. In the case of `Cc1cc(Cc2ccc(Cl)c(Oc3cc(F)cc(C#N)c3)c2F)n[nH]c1=O`, the EC50 was found to be 0.002 µM in series [3]; 0.011 µM in series [6]; 0.001 µM in series [7]; 0.003 µM in series [8]; 0.041 µM in [9]. In addition, the IC50 in [2] is 24 µM; in series [10], > 50 µM; in series [11], > 50 µM; in series [12], 8 µM; in [13] it was 21 µM. Besides, the affinity in series [5], expressed as Kd, was 0.0084 µM. Besides, the Cmax came to 2300 nM in [14] and 1470 nM in [18]. For the same compound, the values for the AUC in series [15] and in series [19] were 22.4 uM.hr/ml and 8.8 uM.hr/ml, respectively. Besides, the results for the half-life in [16] and in series [20] were 3.8 h and 6.4 h, respectively. Besides, the results for the bioavailability in [17] and in [21] were 61% and 34%, respectively.
As to `O=c1ccc(Cc2ccc(Cl)c(Oc3ccccc3)c2F)n[nH]1`, the results for the IC50 in series [1], in [3] and in series [4] were 0.1 µM, 0.43 µM and 0.5 µM, respectively.
Take `O=c1ccc(Cc2cc(Cc3cccc(Cl)c3)c3occc3c2)n[nH]1`: the IC50 in series [1] came out at 3.9 µM; in series [2] it was 0.18 µM.
Consider `O=c1ccc(Cc2ccc(Cl)c(Oc3ccccc3)c2)n[nH]1`, for which the 50% inhibitory concentration (IC50) stood at 0.52 µM in [1], 3.35 µM in series [3] and 5.49 µM in series [4].
For the compound `O=C(c1ccc(Cl)cc1)c1cc(Cc2ccc(=O)[nH]n2)cc2ccoc12`, the concentration for half-maximal inhibition (IC50) in series [1] was 0.4 µM; in series [3] it was 0.26 µM; in [4] it was 0.36 µM. Further, the results for the half-maximal effective concentration (EC50) in [22], in series [23] and in series [24] were 0.08 µM, 0.07 µM and 0.21 µM, respectively.
For `O=c1ccc(Cc2cc(Oc3cccc(Cl)c3)c3occc3c2)n[nH]1`, the IC50 stood at 1 µM in series [1] and 0.41 µM in series [2].
For `COc1cc(C#N)cc(Oc2c(Cl)ccc(Cc3cc(C)c(=O)[nH]n3)c2F)c1`, the EC50 in [6] came to 0.015 µM; in series [7], 0.001 µM; in series [8], 0.002 µM; in series [9], 0.031 µM.
`Cc1ccc(Cc2ccc(=O)[nH]n2)cc1Oc1cccc(Cl)c1` displayed an IC50 in series [1] of 0.64 µM.
In the case of `Cc1cc(Cc2ccc(Cl)c(Oc3cc(C#N)cc(C#N)c3)c2F)n[nH]c1=O`, the EC50 amounted to 0.002 µM in [3], 0.007 µM in series [6], 0.001 µM in [7] and 0.019 µM in [9].
Take `O=C1Nc2ccc(Cl)cc2C(C#CC2CC2)(C(F)(F)F)O1` (single isomer, unassigned) [EFAVIRENZ]: the EC50 is 0.019 µM in series [6], 0.006 µM in series [7], > 0.5 µM in series [8] and 0.083 µM in series [9].

These data come from ChEMBL document CHEMBL1155885, “Discovery and optimization of pyridazinone non-nucleoside inhibitors of HIV-1 reverse transcriptase” (Bioorg Med Chem Lett, 2008).
